The subject of one data set is RAW264.7. Kind of data set: Cytotoxicity against mouse RAW264.7 cells assessed as living cells at 7.5 uM by MTT assay. It counts as cell-based. To be noted: raw264.7, 7.5 µM. Summed up:
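RAW 264.7 macrophages: MTT viability assay run in parallel with each nitrite (Griess) experiment, same cell line and same compound treatment conditions.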
(In general: Tetrazolium assays rely on reduction of a dye to a coloured formazan, in cell work by metabolically active cells.)

The target in data set [1] is T1, Nitric oxide synthase, inducible (Mus musculus) (UniProt P29477).
T1 sequence (whole entry): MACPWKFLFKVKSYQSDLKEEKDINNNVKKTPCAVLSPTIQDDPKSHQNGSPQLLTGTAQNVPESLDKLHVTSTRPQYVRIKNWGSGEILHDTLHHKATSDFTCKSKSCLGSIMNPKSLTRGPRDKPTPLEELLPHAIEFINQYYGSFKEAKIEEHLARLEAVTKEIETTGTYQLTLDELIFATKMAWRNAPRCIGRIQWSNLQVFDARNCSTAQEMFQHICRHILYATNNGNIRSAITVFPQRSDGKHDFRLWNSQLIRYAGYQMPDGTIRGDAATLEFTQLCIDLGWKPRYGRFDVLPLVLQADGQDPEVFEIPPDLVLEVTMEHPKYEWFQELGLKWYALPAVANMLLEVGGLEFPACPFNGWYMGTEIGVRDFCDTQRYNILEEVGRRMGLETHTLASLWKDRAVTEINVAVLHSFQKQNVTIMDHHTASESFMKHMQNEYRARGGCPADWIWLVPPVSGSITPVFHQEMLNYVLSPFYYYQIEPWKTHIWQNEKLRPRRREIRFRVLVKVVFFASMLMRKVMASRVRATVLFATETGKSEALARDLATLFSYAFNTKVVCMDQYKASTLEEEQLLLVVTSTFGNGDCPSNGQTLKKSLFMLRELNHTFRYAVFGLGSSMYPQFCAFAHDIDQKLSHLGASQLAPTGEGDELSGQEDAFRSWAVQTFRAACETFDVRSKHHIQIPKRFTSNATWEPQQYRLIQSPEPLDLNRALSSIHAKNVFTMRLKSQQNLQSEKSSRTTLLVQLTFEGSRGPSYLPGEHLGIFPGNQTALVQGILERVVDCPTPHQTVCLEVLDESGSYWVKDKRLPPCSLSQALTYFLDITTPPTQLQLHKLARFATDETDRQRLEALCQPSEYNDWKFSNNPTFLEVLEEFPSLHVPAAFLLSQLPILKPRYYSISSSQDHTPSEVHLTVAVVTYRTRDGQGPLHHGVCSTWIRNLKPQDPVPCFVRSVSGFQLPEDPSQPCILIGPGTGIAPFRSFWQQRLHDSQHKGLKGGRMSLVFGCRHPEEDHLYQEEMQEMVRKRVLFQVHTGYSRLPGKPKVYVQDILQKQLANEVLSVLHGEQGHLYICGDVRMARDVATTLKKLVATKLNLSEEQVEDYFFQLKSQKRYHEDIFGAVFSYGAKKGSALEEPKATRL
Kind of data set: Inhibition of iNOS induction in mouse RAW264.7 cells assessed as NO production at 7.5 uM. Type of data set: cell-based. Summed up: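 RAW 264.7 cells seeded at 8 × 10⁴ per well in DMEM/10% FBS and grown 2 days. Then exposed to LPS with compound or DMSO for 20 h. Supernatant nitrite measured by Griess reaction (sulfanilamide/NED) at 550 nm minus 620 nm background, quantified against a sodium nitrite standard curve. At least four experiments in triplicate.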

Data set [2] has as its target T2, Protein kinase C zeta type (Homo sapiens, UniProt Q05513).
T2 sequence (Q05513 whole entry): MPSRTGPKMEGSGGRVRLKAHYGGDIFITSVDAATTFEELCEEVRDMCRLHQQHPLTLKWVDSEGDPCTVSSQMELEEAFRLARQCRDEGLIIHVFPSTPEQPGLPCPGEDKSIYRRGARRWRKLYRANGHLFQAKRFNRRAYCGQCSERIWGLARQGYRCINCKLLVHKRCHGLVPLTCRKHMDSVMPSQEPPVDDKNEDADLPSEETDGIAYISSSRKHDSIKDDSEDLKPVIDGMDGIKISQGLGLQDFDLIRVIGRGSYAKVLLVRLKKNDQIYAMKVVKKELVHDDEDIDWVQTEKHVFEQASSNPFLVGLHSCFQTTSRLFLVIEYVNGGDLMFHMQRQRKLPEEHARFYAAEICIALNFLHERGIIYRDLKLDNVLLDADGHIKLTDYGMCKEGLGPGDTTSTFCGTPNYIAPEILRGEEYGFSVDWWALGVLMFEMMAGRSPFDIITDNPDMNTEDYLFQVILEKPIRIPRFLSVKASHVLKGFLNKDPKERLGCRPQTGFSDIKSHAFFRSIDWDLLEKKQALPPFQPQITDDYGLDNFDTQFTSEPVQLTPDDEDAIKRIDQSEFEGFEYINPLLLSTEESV
Kind of data set: Inhibition of human PKCzeta assessed as phosphorylation reaction after 4 mins incubation by cell-free assay.

The species named for a further data set is Homo sapiens. Kind of data set: Ratio of IC50 for PKCzeta val297leu mutant (unknown origin) to IC50 for wild type PKCzeta (unknown origin). Summed up:
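Cell-free radiometric assay with purified recombinant full-length PKCζ wild type or PIF-pocket V297L mutant. Enzyme present at 0.2 μM. 4 min preincubation at 37 °C, reaction started with γ32P-ATP/Mg2+. IC50 values are means of at least two experiments.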

In data set [3] the target is Protein kinase C zeta type (Homo sapiens, UniProt Q05513, V297L). Kind of data set: Inhibition of PKCzeta val297leu mutant (unknown origin) assessed as phosphorylation reaction after 4 mins incubation by cell-free assay.
For data set [4], the target named is T3, Protein kinase C iota type (Homo sapiens) (UniProt P41743).
T3 sequence (whole entry): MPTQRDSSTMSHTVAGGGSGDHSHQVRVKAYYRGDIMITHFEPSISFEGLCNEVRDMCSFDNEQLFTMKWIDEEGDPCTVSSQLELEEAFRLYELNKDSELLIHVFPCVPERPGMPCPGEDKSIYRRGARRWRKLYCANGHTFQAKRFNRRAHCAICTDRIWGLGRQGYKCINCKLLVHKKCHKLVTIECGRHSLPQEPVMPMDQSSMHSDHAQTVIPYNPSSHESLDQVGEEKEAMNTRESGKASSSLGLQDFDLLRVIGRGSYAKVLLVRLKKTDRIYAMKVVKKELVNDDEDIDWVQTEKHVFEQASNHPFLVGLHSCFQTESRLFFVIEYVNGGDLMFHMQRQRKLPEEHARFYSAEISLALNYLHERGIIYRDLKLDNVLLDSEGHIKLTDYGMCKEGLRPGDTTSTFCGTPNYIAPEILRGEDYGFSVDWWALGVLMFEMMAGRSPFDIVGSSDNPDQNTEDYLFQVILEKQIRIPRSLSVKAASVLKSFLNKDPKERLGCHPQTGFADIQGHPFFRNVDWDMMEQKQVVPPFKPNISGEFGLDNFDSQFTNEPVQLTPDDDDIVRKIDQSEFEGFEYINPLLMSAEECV
Kind of data set: Inhibition of PKCiota (unknown origin) at 20 uM. Summed up: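 Cell-free radiometric kinase assay with purified recombinant PKCι under conditions similar to the PKCζ assay. Reaction mixtures preincubated 4 min at 37 °C, then phosphorylation started with γ32P-ATP/Mg2+. Mean of at least two experiments.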

The target in data set [5] is T2, Protein kinase C zeta type. Kind of data set: Inhibition of PKCzeta in human U937 cells assessed as inhibition of TNFalpha-induced NF-kappaB activation by reporter gene assay. Type of data set: cell-based, U-937. For orientation: In a reporter assay the amount or activity of a reporter protein is the signal.
The target of data set [6] is Serine/threonine-protein kinase TBK1 (Homo sapiens) (UniProt Q9UHD2). Kind of data set: Inhibition of human TBK1 at 10 uM relative to control.
Data set [7] has as its target Mitogen-activated protein kinase 14 (Homo sapiens) (UniProt Q16539). Kind of data set: Inhibition of human p38alpha MAPK at 10 uM relative to control.
In data set [8] the target is Inhibitor of nuclear factor kappa-B kinase subunit beta (Homo sapiens) (UniProt O14920). Put plainly: Inhibition of human IKKbeta at 10 uM relative to control.
Data set [9] deals with Mitogen-activated protein kinase kinase kinase 7 (Homo sapiens) (UniProt O43318). Kind of data set: Inhibition of human TAK1 at 10 uM relative to control.
Data set [10] addresses Protein kinase C beta type (Homo sapiens) (UniProt P05771). Put plainly: Inhibition of human PKCbeta2 at 10 uM relative to control.
The target in data set [11] is Receptor-interacting serine/threonine-protein kinase 2 (Homo sapiens) (UniProt O43353). Put plainly: Inhibition of human RIPK2 at 10 uM relative to control.
In data set [12] the target is T4, Protein kinase C zeta type (Homo sapiens) (UniProt Q05513).
T4 sequence (whole entry): T2 sequence (Q05513 whole entry)
Kind of data set: Inhibition of PKCzeta (unknown origin) expressed in HEK293 cells assessed as reduction in specific activity at 2 to 5 uM for 6 hrs after 30 mins IGF-I stimulation by in serum free medium. Type of data set: cell-based. Put shortly:
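HEK293 cells transfected at 80% confluency with GST-PKCζ wild-type or V297L mutant plasmids. Next day switched to DMEM with 0.1% FCS and compound or DMSO for 6 h, then IGF-I 50 ng/mL final for 30 min at 37 °C. Lysed; GST-PKCζ pulled down on glutathione beads and eluted. 50 ng per reaction assayed for kinase activity with myelin basic protein as substrate. Triplicate treatments, two independent experiments.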

The target of data set [13] is T4, Protein kinase C zeta type (Homo sapiens). Put plainly: Inhibition of PKCzeta in serum-starved human U937 cells assessed as inhibition of TNFalpha-stimulated activation loop phosphorylation at 2.5 to 5 uM by immunoblotting analysis. Type of data set: cell-based. The settings on record: U-937. Put shortly:
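U937 cells in RPMI/10% FBS, serum-starved 24 h, treated with compound or DMSO for 1 h, then TNFα 50 ng/mL for 30 min. Whole-cell lysates separated by SDS–PAGE (10% gel) and immunoblotted for phospho-PKCζ/λ (Thr410/403), with β-actin as loading control. Near-infrared detection. Two separate experiments.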
(In general: Immunoblotting shows a protein as a band on a membrane.)

From ChEMBL document CHEMBL3351692, “Discovery and optimization of 1,3,5-trisubstituted pyrazolines as potent and highly selective allosteric inhibitors of protein kinase C-ζ” (J Med Chem, 2014) come the findings set out here.

Each structure is given as a SMILES string. Active and inactive are the calls of the source. The calls are words filed in the database; no cut-off is given here.

Protein kinase C zeta type (Homo sapiens, UniProt Q05513, V297L), sequence (Q05513 whole entry V297L): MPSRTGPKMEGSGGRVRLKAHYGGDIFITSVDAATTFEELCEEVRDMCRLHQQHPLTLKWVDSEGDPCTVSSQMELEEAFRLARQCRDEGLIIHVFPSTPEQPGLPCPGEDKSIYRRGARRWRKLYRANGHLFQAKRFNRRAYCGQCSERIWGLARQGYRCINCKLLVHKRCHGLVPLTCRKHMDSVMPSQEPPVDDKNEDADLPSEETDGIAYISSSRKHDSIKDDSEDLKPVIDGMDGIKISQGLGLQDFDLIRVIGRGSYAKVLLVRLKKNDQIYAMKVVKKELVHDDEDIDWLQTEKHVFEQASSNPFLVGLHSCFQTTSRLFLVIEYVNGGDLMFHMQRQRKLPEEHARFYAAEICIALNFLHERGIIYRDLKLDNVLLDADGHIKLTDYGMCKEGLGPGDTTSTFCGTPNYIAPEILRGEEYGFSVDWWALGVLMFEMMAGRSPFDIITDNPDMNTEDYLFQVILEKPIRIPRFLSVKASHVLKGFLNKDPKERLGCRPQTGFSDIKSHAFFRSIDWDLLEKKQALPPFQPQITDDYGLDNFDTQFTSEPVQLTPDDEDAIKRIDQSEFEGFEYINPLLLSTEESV
Protein kinase C beta type (Homo sapiens), sequence (P05771 2-671 limits assumed): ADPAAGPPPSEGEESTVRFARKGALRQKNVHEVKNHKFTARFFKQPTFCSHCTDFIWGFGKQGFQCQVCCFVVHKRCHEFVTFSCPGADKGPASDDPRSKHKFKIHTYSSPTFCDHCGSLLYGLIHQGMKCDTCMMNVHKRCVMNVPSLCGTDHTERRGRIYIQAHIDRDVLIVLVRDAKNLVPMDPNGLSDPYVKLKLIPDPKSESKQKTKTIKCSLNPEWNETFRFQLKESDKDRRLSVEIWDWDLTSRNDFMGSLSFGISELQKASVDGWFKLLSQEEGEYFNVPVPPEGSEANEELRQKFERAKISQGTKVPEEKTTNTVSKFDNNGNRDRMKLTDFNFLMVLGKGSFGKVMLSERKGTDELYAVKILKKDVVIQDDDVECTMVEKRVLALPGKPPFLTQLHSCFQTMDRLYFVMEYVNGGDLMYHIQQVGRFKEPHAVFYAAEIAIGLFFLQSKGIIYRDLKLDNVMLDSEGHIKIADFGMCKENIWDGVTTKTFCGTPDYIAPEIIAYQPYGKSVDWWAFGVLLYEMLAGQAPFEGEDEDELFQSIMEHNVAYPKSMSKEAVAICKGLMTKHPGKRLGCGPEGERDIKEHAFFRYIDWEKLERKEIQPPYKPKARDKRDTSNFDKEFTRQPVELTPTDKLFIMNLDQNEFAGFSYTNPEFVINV
Receptor-interacting serine/threonine-protein kinase 2 (Homo sapiens), sequence (O43353 whole entry): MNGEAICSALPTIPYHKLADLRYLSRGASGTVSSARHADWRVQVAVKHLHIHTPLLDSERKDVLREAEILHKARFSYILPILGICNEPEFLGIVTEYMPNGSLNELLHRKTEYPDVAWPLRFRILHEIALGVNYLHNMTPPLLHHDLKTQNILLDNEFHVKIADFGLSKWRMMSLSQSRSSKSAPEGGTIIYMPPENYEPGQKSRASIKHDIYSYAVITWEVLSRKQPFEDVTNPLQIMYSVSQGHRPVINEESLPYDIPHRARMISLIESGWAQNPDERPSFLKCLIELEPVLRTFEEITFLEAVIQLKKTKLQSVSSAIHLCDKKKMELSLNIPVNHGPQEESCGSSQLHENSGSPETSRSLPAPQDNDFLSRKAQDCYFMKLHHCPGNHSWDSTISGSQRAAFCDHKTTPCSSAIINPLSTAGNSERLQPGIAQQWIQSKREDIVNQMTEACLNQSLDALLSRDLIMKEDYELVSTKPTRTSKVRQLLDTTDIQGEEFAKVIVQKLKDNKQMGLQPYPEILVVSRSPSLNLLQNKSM
Inhibitor of nuclear factor kappa-B kinase subunit beta (Homo sapiens), sequence (O14920 whole entry): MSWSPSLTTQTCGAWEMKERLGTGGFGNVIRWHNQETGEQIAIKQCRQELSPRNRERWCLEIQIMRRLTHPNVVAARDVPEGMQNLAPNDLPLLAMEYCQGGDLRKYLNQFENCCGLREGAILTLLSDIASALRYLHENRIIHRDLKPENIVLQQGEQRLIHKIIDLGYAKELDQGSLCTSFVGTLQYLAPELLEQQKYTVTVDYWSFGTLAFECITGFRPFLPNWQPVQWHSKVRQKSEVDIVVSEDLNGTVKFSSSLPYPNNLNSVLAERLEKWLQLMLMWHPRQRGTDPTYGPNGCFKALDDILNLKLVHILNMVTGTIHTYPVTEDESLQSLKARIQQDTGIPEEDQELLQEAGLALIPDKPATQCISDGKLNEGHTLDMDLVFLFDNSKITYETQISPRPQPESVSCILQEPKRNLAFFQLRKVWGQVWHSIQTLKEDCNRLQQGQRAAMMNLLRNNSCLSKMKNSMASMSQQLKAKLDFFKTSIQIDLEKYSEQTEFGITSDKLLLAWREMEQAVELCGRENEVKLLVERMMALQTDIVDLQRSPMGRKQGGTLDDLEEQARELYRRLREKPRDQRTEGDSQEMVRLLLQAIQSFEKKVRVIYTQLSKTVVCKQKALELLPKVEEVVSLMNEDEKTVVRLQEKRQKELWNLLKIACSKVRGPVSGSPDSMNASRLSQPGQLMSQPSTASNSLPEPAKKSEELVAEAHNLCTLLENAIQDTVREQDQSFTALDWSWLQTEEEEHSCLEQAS
Mitogen-activated protein kinase 14 (Homo sapiens), sequence (Q16539 whole entry): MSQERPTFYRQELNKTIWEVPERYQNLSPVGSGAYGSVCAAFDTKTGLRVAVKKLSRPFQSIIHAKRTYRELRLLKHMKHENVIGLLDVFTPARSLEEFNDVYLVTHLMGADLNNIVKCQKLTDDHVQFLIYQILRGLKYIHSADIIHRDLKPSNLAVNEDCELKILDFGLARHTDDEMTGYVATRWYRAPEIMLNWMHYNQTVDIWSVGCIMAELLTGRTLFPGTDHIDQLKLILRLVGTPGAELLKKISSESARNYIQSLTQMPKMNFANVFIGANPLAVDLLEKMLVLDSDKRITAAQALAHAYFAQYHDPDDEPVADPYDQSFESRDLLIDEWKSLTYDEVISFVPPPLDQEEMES
Mitogen-activated protein kinase kinase kinase 7 (Homo sapiens), sequence (O43318 whole entry): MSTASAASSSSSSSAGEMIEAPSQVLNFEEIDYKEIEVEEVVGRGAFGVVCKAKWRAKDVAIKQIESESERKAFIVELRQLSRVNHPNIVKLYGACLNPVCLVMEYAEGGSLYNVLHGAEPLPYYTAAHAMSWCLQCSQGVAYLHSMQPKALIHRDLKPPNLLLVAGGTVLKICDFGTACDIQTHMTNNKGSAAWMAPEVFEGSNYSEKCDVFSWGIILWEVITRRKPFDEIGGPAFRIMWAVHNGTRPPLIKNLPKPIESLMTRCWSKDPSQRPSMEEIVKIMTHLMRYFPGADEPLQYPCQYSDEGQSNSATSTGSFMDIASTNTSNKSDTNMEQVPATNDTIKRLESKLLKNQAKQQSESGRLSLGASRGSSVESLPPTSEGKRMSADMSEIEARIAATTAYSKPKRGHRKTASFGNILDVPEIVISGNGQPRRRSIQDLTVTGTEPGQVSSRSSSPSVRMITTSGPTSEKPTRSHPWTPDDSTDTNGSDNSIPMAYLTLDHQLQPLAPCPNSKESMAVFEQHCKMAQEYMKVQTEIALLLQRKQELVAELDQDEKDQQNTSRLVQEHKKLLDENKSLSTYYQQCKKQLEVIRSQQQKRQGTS
Serine/threonine-protein kinase TBK1 (Homo sapiens), sequence (Q9UHD2 whole entry): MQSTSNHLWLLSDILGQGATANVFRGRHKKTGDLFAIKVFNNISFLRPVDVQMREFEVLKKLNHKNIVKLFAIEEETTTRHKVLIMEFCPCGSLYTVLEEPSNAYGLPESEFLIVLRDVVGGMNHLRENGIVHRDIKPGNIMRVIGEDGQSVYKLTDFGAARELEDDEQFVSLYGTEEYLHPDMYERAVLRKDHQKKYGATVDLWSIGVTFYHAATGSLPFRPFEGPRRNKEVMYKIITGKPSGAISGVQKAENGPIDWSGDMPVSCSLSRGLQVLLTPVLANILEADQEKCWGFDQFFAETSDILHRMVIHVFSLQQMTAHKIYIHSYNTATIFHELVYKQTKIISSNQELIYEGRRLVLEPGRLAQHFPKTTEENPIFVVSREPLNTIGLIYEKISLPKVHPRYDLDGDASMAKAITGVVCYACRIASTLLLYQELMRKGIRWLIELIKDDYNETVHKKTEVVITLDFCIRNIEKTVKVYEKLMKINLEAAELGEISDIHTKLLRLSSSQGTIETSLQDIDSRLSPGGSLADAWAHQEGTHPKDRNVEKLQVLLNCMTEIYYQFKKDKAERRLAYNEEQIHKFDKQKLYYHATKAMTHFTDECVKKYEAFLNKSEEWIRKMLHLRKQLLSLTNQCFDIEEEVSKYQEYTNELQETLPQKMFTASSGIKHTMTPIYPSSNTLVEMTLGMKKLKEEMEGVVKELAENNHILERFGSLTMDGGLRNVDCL

As to `COc1cc(/C=C/C(=O)CC(=O)/C=C/c2ccc(O)c(OC)c2)ccc1O` [CURCUMIN], in the data set on RAW264.7, the Activity result was “Non-toxic”. In addition, in data set [1], the inhibition is 97%.

On to `Oc1ccc(C2CC(c3cccs3)=NN2c2ccc(Br)cc2)cc1` (centres undefined), for which the IC50 in data set [2] came to 500 nM; in [3] it was 1000 nM. Further, in the data set filed under Homo sapiens, the Ratio IC50 amounted to 2. In addition, the Activity result in the data set on RAW264.7 is recorded as “Non-toxic”. The inhibition worked out at 21.4% in data set [4] and 65% in data set [1].

As for `Oc1ccc(C2CC(c3ccccc3O)=NN2c2ccc(Cl)cc2)cc1` (centres undefined), the IC50 in [2] is 1500 nM; in data set [3], 3100 nM. For the same molecule, the Ratio IC50 in the data set filed under Homo sapiens is 2.1. In the data set on RAW264.7, the Activity result is listed as “Non-toxic”. The same molecule gave an inhibition in [4] of 13.4%.

Turning to `Oc1ccc(C2CC(c3cccs3)=NN2c2ccc(C(F)(F)F)cc2)cc1` (centres undefined), the IC50 in [5] is 2900 nM; in data set [2], 400 nM. The Activity result with RAW264.7 is recorded as “Non-toxic”. The inhibition was 45.9% in data set [4] and 69% in data set [1].

For the molecule `CC(C)(C)C1=NN(c2ccc(Cl)cc2)C(c2ccc(O)cc2)C1` (centres undefined), the inhibition result in data set [6], in data set [8], in [9], in data set [10] and in data set [11] was “inactive” throughout. Further, the inhibition in data set [7] stood at 10%; in data set [1] it was 50%. In the data set with RAW264.7, the Activity entry is given as “Non-toxic”.

As for `CC(C)(C)C1=NN(c2ccc(Cl)cc2)C(c2ccc(O)c(Cl)c2)C1` (centres undefined), the half-maximal inhibitory concentration (IC50) in data set [5] turned out to be 2900 nM; in data set [2] it was 700 nM; in data set [3] it was 14800 nM. Besides, the Ratio IC50 in the data set filed under Homo sapiens is 20.8. For the same molecule, in the data set with RAW264.7, the Activity result is given as “Non-toxic”. Also, in data set [4], the inhibition worked out at 0%.

Turning to `CC(C)(C)C1=NN(c2ccccc2)C(c2ccc(O)cc2)C1` (centres undefined), the Activity result with RAW264.7 is on record as “Non-toxic”. Besides, the inhibition in [1] was determined as 32%.

Take `CC(C)(C)C1=NN(c2ccccc2Cl)C(c2ccc(O)cc2)C1` (centres undefined): in the data set on RAW264.7, the Activity entry is reported as “Non-toxic”. In addition, the inhibition in data set [1] turned out to be 26%.

As to `Cn1cc(C2=C(c3cn(CCCSC(=N)N)c4ccccc34)C(=O)NC2=O)c2ccccc21`, the inhibition entry in data set [12] and in [13] was “inactive” each time. Besides, the inhibition result in data set [10] was “Active”.

For orientation: inhibition means how much of the control response was suppressed. As usually defined, the IC50 is the midpoint of a concentration-inhibition curve.
